Assay results as given in paper PMC3288198 (ACS Chemical Biology, 2011).
“Also recorded” adds a separate entry of the source. Read-outs that look alike come from different tables or passages of the source. Where a SMILES comes first, the peptide text is derived from it. The star is where a group is joined. Cbz = O=C(OCc1ccccc1)*

Key:
FLT-3 and STAT5 = experiment: Western blot of FLT-3 and STAT5 levels in MV4-11 cells; type: cell-based, human; conditions: for effect on FLT-3 and STAT5 protein levels: 3 hr post-treatment
In short: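 MV4-11 cells cultured with 10% heat-inactivated FBS at 37°C, 5% CO2. Exposed to a concentration series of test compound, harvested 3 hr post-treatment. Lysed in low-salt Tris pH 7.4 buffer containing 1 μM TSA and sonicated. Lysates denatured in LDS and run on 4–12% gradient gels. Blots probed for FLT-3, STAT5, Erk and phospho-Erk; HRP secondary with ECL detection.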

HDAC6 [1] = target: T1, HDAC6 (Homo sapiens, UniProt Q9UBN7); experiment: HDAC deacetylase homogenous fluorescence assay, HDAC6; type: biochemical; conditions: for concentration above which HDAC6 was inhibited: data not shown
T1 sequence (Q9UBN7 1-1215): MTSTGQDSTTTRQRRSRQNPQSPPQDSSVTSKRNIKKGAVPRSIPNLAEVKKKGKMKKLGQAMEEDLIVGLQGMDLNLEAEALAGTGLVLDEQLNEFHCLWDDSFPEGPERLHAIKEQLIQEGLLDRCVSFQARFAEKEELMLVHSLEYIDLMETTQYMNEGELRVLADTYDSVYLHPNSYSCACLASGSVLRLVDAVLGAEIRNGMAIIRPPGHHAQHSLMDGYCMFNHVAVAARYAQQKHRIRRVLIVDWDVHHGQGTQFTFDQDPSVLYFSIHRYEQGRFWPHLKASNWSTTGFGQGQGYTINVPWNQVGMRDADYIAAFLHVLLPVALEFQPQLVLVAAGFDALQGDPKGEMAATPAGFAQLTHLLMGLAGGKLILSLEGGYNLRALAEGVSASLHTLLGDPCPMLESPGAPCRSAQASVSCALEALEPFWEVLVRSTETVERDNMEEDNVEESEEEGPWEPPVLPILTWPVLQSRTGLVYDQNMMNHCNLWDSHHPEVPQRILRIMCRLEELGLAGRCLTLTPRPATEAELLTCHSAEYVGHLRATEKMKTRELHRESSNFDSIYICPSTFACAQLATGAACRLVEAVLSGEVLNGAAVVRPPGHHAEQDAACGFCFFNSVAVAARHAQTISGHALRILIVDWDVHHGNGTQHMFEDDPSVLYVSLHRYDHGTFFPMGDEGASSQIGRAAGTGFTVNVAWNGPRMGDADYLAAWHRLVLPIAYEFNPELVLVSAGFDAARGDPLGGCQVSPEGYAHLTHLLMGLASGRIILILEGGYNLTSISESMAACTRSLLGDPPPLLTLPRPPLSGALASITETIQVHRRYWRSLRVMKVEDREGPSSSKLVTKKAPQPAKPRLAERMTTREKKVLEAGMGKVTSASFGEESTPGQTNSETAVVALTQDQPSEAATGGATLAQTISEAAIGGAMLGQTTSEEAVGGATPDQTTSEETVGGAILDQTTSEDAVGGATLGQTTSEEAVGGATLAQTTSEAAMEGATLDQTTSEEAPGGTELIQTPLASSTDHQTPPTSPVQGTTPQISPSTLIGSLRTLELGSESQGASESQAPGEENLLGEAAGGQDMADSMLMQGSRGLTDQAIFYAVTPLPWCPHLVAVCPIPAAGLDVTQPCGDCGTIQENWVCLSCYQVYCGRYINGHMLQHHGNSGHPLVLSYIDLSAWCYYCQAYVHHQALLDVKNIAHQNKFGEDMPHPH
In short: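 Baculovirus-expressed recombinant human enzyme (HDAC3 as HDAC3/N-CoR2 complex) incubated with serially diluted test compound over a 12-point titration. Substrate: acetylated AMC-K(Ac)GL. Deacetylated product cleaved by lysine peptidase to free MCA, read at ex 355/em 460 nm. Data normalised to control plate by plate. IC50 and SD from non-linear regression; Ki via Cheng-Prusoff, Ki = IC50/(1+[S]/Km).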

[2] = tested on: full panel of human recombinant HDAC enzymes; experiment: Inhibition profile over full panel of HDACs; type: biochemical
In short: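 Panel of recombinant human HDAC1–11, 12-point titration of test compound per isozyme. Substrates: AMC-K(Ac)GL for HDAC1, 2, 3/N-CoR2, 6 and 10; AMC-K(TFA)GL for HDAC4, 5, 7, 8, 9 and 11. Peptidase-released MCA fluorescence at ex 355/em 460 nm, normalised to controls. IC50 by non-linear regression.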

[3] = tested on: mitogen stimulated proliferating PBMC; experiment: MTS cell proliferation assay, proliferating PBMC; type: cell-based, human; conditions: proliferating PBMC vs AML cells ex vivo
acetylated tubulin [4] = experiment: Western blot of acetylated tubulin in MV4-11 cells; type: cell-based, human
In short: (§1)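 MV4-11 cells (10% heat-inactivated FBS, 37°C, 5% CO2) treated with test compound at a range of concentrations. Washed in cold HBSS and lysed 30 min in low-salt Tris pH 7.4 buffer with protease/phosphatase inhibitors and 1 μM TSA, then sonicated. LDS-denatured lysates run on 4–12% gradient gels. Probes: acetyl-H3, acetyl-H4, total H3, acetyl-α-tubulin, tubulin. HRP secondary, ECL read-out.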

[5] = tested on: acetylated histone H3 and H4; experiment: Western blot of acetylated histone H3/H4 in MV4-11 cells; type: cell-based, human
In short: as §1

Hsp90 acetylation [6] = experiment: Immunoprecipitation/immunoblot of Hsp90 acetylation in MV4-11 cells; type: cell-based, human; conditions: 3 hr post-treatment
In short: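 MV4-11 AML cells (10% heat-inactivated FBS, 37°C, 5% CO2) treated with test compound, harvested 3 hr post-treatment. Cells washed in cold HBSS, lysed 30 min in low-salt buffer (50 mM Tris-HCl pH 7.4, 150 mM NaCl, 10% glycerol, Triton X-100, protease/phosphatase inhibitors, 1 μM TSA), then sonicated. Hsp90 pulled down on Hsp90-conjugated beads for 1 hr. Blots probed for Hsp90, acetyl-lysine and acetyl-Hsp90 K69.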

ubiquitinated protein = experiment: Western blot of total ubiquitinated protein in MV4-11 cells; type: cell-based, human; conditions: within 3 hr
acetylated tubulin [7] = experiment: Western blot of acetylated tubulin in PBMC; type: cell-based, human; conditions: PBMC from normal donors, 3 hr post-treatment
Hsp90 acetylation [8] = conditions: 16 hrs post inhibitor treatment; cited from earlier work
HDAC6 [9] = conditions: cited from earlier work

CC(C)C[C@@H](C=O)NC(=O)[C@H](CC(C)C)NC(=O)[C@H](CC(C)C)NC(=O)OCc1ccccc1 [MG132] (Cbz-Leu-Leu-Leu-aldehyde)
prevention of STAT5 degradation caused by HDAC6 inhibition (FLT-3 and STAT5; 10 μM MG132 co-treatment): did not prevent STAT5 degradation | rescue of FLT-3 degradation caused by HDAC6 inhibition (FLT-3 and STAT5; 10 μM MG132 co-treatment): rescued

O=C1C=C(NCc2ccccc2)C(=O)c2ccccc21 [NQN-1, 2-benzyl-amino-naphthoquinone]
IC50 (HDAC6 [1]; read-out: HDAC6 IC50, 12 point titration, acetylated substrate): 5.54 ± 0.9 µM | Ki (HDAC6 [1]; read-out: HDAC6 Ki, converted from IC50 using Cheng-Prusoff equation): 1.3 ± 0.22 µM | HDAC inhibition profile / selectivity over the panel [2]: did not inhibit other HDACs in our panel | selectivity, proliferating PBMC over AML (MV4-11) cell toxicity [3]: 4 fold | induction of acetylated tubulin (acetylated tubulin [4]): selectively induced hyperacetylated tubulin | effect on acetylated histone H3/H4 levels [5]: without an increase in histone H3 and H4 acetylation; also recorded: unexpectedly caused a decrease in acetylated histone H4 | induction of Hsp90 acetylation (Hsp90 acetylation [6]): induces Hsp90 acetylation | effect on FLT-3 and STAT5 protein levels (FLT-3 and STAT5): decrease within 3 hr | total ubiquitinated protein level (ubiquitinated protein): increase in total ubiquitinated protein level | tubulin acetylation level in PBMC (acetylated tubulin [7]): did not increase

O=C(CCCCCCC(=O)Nc1ccccc1)NO [SAHA, Suberoylanilide hydroxamic acid]
induction of acetylated tubulin (acetylated tubulin [4]): induces both acetylated tubulin and histone | effect on acetylated histone H3/H4 levels [5]: induces both acetylated tubulin and histone | induction of Hsp90 acetylation (Hsp90 acetylation [6]): did not induce Hsp90 acetylation | effect on FLT-3 and STAT5 protein levels (FLT-3 and STAT5): did not induce Hsp90 acetylation or reduce FLT-3 and STAT5 levels

CC(/C=C/C(=O)NO)=C\[C@@H](C)C(=O)c1ccc(N(C)C)cc1 [TSA]
induction of Hsp90 acetylation (Hsp90 acetylation [6]): did not induce Hsp90 acetylation | effect on FLT-3 and STAT5 protein levels (FLT-3 and STAT5): did not induce Hsp90 acetylation or reduce FLT-3 and STAT5 levels

CC1=C(C/C=C(\C)CCC[C@H](C)CCC[C@H](C)CCCC(C)C)C(=O)c2ccccc2C1=O [Vitamin K1]
concentration above which HDAC6 was inhibited (HDAC6 [1]): above 200 μM

Cc1ccc(NC(=O)CCCCCC(=O)Nc2ccccc2N)cc1 [inhibitor 106]
effect on acetylated histone H3/H4 levels [5]: only induces hyperacetylated histone H3/H4 | induction of Hsp90 acetylation (Hsp90 acetylation [6]): did not induce Hsp90 acetylation | effect on FLT-3 and STAT5 protein levels (FLT-3 and STAT5): did not induce Hsp90 acetylation or reduce FLT-3 and STAT5 levels

O=C(CCCCCCC(=O)Nc1ccc([C@H]2O[C@@H](CSc3nc(-c4ccccc4)c(-c4ccccc4)o3)C[C@@H](c3ccc(CO)cc3)O2)cc1)NO [tubacin]
effect on acetylated histone H3/H4 levels [5]: decreases in acetylated histones | induction of Hsp90 acetylation (Hsp90 acetylation [8]): does not significantly increase Hsp90 acetylation

CN1CCc2c(c3ccccc3n2Cc2ccc(C(=O)NO)cc2)C1 [tubastatin A]
induction of acetylated tubulin (acetylated tubulin [4]): higher induction of tubulin acetylation | effect on acetylated histone H3/H4 levels [5]: decreases in acetylated histones | induction of Hsp90 acetylation (Hsp90 acetylation [6]): No induction of Hsp90 acetylation | selectivity for HDAC6 over HDAC1 (HDAC6 [9]): > 1000

CC1=CC(=O)c2ccccc2C1=O [vitamin K3, 2-methyl-naphthoquinone]
IC50 (HDAC6 [1]): 25 µM | HDAC inhibition profile / selectivity over the panel [2]: selectively inhibited HDAC6 and HDAC8 at low μM

Vitamin K2
concentration above which HDAC6 was inhibited (HDAC6 [1]): above 200 μM
